Screens (PubChem BioAssay)
An excerpt weighted towards active compounds, which were near 4.6% of everything screened.
CHO parental Ca: ATP-evoked calcium signal inhibitors, parental CHO, primary screen, counter-screen for OX1R antagonist project, cell-based, fluorescence, Fluo-8 calcium dye | parental CHO-K1, ATP-induced calcium, Fluo-8 fluorescence | inhibition, % at 5.6 µM | 330,000 compounds, 0.63% hits | AID 463079, 2010;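 active means inhibition above that plate's mean sample inhibition plus 3 SD, cut at about 26% in these data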;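 further: 0% = ATP-challenged DMSO wells and 100% = DMSO wells without ATP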
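Assay system – parental CHO cells · Reagent – ATP stimulus · Detection – intracellular calcium via Fluo-8 no-wash fluorescent dye · Evaluation – percent inhibition of ATP-evoked calcium rise, normalized to controls · Controls – ATP wells versus no-ATP DMSO wells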
TAAR1 antagonist: human TAAR1 antagonists, primary screen, Fluo-8 calcium fluorescence, CHO RD-HGA16 cells. inhibition, % at 3 µM. antagonist. AID 624466, 2012. 360,000 compounds, 1.5% hits. Trace amine-associated receptor 1 (Homo sapiens), Q96RJ0;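 active means inhibition above a per-plate cutoff, the mean inhibition of test compounds on that plate plus 3 SD, cut at about 49% in these data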;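 further: 0% = DMSO plus EC80 beta-PEA response and 100% = DMSO alone without agonist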
Target sequence (Q96RJ0 whole entry, looked up): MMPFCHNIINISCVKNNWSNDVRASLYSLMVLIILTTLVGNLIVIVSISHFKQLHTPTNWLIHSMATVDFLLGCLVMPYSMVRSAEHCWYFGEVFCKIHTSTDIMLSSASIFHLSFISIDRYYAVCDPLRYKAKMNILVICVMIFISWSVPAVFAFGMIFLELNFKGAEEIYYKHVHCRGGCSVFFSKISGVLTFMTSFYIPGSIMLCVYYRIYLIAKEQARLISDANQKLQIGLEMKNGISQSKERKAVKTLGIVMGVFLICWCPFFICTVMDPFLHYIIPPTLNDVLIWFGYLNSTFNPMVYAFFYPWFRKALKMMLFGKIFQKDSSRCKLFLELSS
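Material: RD-HGA16 CHO cells with stable hTAAR1 and Gα16; Dosing: single nominal final test compound concentration of 3 µM; Schedule: seeding 17-24 h prior, 75-min 37 °C, 30-min RT dye loading; Detection: kinetic Fluo-8 calcium fluorescence measurement; Measure: % inhibition from peak post-agonist over basal fluorescence ratio; Benchmarks: vehicle and agonist controls.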
OX1R antag-1: antagonists of human orexin 1 receptor (OX1R). Orexin/Hypocretin receptor type 1 (Homo sapiens), O43613. OX1R-expressing cells, FRET antagonist read-out. 330,000 compounds, 1.8% hits. AID 485270, 2010. inhibition, % at 6.6 µM; in the data active means inhibition mostly above about 38%, no sharp cut-off; inactive means mostly below about 40%;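 further: 0% = agonist challenge alone and 100% = reference antagonist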
TAAR1 agonist: human TAAR1 agonists, primary screen, Fluo-8 calcium fluorescence, CHO RD-HGA16 cells; vehicle wells 0%, saturating PEA agonist 100%; 360,000 compounds, 0.99% hits; activation, % at 3 µM; Trace amine-associated receptor 1 (Homo sapiens), Q96RJ0;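 active means activation above the mean activation of all test compounds in the run plus 3 SD, cut at about 38% in these data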
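System: CHO-derived RD-HGA16 cells with stable Gα16 and human TAAR1 / Times: 17-24 h plating, Fluo-8 75 min 37 °C, 30 min RT / Technique: calcium-sensitive Fluo-8 signal, excitation 470-495, emission 515-575 nm / Measure: % activation relative to PEA EC100 response / Benchmarks: DMSO and PEA EC100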
OX1R antag-2: OX1R (HCRTR1) antagonists, primary screen, fluorescence, CHO/OX1R cells, Fluo-8 calcium, orexin A; Orexin/Hypocretin receptor type 1 (Homo sapiens), O43613; Fluo-8 calcium fluorescence; inhibition, % at 5 µM; 330,000 compounds, 0.43% hits; AID 434989, 2010;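 active means inhibition above its plate's threshold, mean inhibition of all tested compounds on the plate plus 3 SD, cut at about 37% in these data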;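 further: 0% = orexin A challenge wells and 100% = SB-334867-A antagonist wells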
GPR7 antag: GPR7 receptor antagonists, primary screen, cell-based, fluorescence, single concentration. Neuropeptides B/W receptor type 1 (Homo sapiens), P48145. GPR7-expressing cells, fluorescence antagonist assay. inhibition, % at 4.4 µM. 290,000 compounds, 1.1% hits. AID 1861, 2009; in the data active means inhibition above about 16%, passing the limit was not always enough;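 further: cells stimulated with the agonist NPW; 0% = agonist with vehicle and 100% = vehicle without agonist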
Starred values were filed as active, the others as inactive; / = no result shown.

SMILES	CHO parental Ca	TAAR1 antagonist	OX1R antag-1	TAAR1 agonist	OX1R antag-2	GPR7 antag
CCc1ccc(-c2nc(CN3CCC(C(=O)NCCN(CC)c4ccccc4)CC3)c(C)o2)cc1	-18.5	-3.6	2.4	24.6	-25.6	-6.0
O=C1c2cc(CO)cc(O)c2C(=O)c2c(O[C@@H]3OC(CO)[C@@H](O)[C@@H](O)[C@@H]3O)cccc21 (stereo partly specified)	-6.1	-11.2	73.1*	1.6	-9.7	/
Cc1cc(C(=O)COC(=O)c2ccc(N)c([N+](=O)[O-])c2)c(C)n1-c1ccc2c(c1)OCO2	23.7	31.6	47.2*	-0.3	3.9	-2.6
CCOC(=O)Cn1c(S(=O)(=O)Cc2ccc(F)cc2)nc(-c2ccccc2)c1-c1ccccc1	-17.9	6.5	13.6	4.7	-12.3	8.5
CNC(=O)Nc1ccc(S(N)(=O)=O)cc1	6.9	-6.3	2.9	0.0	-17.9	-4.3
Cc1cc(NC(=O)c2ccc(C)c([N+](=O)[O-])c2)no1	-0.4	-8.1	29.5	7.7	-5.4	5.2
CC(C)NC(=O)c1noc2cc([N+](=O)[O-])ccc12	-5.2	-4.8	67.2*	10.2	-15.2	-5.5
CN1CCN(C2Cc3ccccc3Sc3cc(C(F)(F)F)ccc32)CC1 (stereo unspecified)	1.8	30.3	1.9	51.3*	-4.9	/
CCCCc1ccc(NC(=O)c2ccc(N(C)S(C)(=O)=O)cc2)cc1	68.7*	-21.4	16.6	25.6	10.2	-0.7
Cc1cc(NC(=O)c2cc(-c3ccccc3C)nc3ccccc23)no1	-20.0	10.2	20.1	1.7	-34.7	-11.2
COc1cc(-c2nc3ccccn3c2NCc2ccccc2)ccc1SC1CCCCC1	61.8*	/	23.1	/	-10.2	/
Nc1cc(OC(=O)c2cccs2)nn1S(=O)(=O)c1ccc(F)cc1	-13.2	-1.6	13.1	41.5*	-24.7	-8.8
CC(C)C(NS(=O)(=O)c1cccc2nsnc12)C(=O)NC1CCCCC1C (stereo unspecified)	-11.7	/	45.7*	/	-7.4	-0.8
c1ccc(CCNCC2COc3ccccc3O2)cc1 (stereo unspecified)	-19.0	4.3	5.8	16.0	-18.8	-5.1
O=C(Nc1ccc(Br)cn1)C1CCCN1S(=O)(=O)c1ccccc1 (stereo unspecified)	-23.8	7.1	49.4*	4.5	-1.7	2.7
CC(=O)N(C)c1ccc(NC(=O)Nc2ccc(Cl)cc2)cc1	13.9	102.3*	18.6	44.4*	26.9	/
Oc1ccc(F)c(CN2CCN(c3ncc(Cc4ccccc4)cn3)CC2)c1	/	9.4	/	6.3	/	/
Cc1ccc(S(=O)(=O)N2CCN(C(=O)c3cc(=O)[nH]c4ccccc34)CC2)c(C)c1	-25.6	51.4*	19.1	20.1	-42.6	-3.5
O=c1[nH]c2cc([N+](=O)[O-])c([N+](=O)[O-])cc2[nH]c1=O	0.5	-2.8	56.1*	12.3	-0.1	-8.5
Cc1ccc(Nc2nc(NCCO)c3ccccc3n2)cc1C	-11.6	-11.3	-3.6	38.8*	-23.3	-6.9
Cc1ccc(C(C)C)c(OCCCn2ccnc2C)c1	-19.2	-12.1	0.2	4.2	-9.4	-13.3
CC(CCc1ccccc1)NC(=O)COC(=O)c1ccc([N+](=O)[O-])cc1 (stereo unspecified)	-17.6	-3.9	12.8	0.3	-22.7	2.1
COc1ccc(CN2C(=O)C(C)Nc3ncnc(N4CCN(c5ccccn5)CC4)c32)cc1 (stereo unspecified)	-13.8	17.2	3.1	16.8	-21.6	/
Cc1ccccc1C(=O)NNC(=O)c1cccc([N+](=O)[O-])c1	-4.5	-2.2	43.9	3.5	-2.5	2.0
